Screening data (PubChem BioAssay)
A selection: hits, their analogues and other compounds. The true share with any hit is near 6.3%.
Ecoli WT expand – E. coli BW25113 growth inhibition, expanded screen. OD600 absorbance. growth inhibition, % at 100 µM. 98,000 tested, 0.15% active;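 active means growth inhibition above about 50% at one test dose, limit read from the data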;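 further: growth measured after 20 h incubation at 37 °C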
PostGolgi yeast – growth inhibition of a yeast mutant, post-Golgi transport screen. inhibition, % at 10 µM. 98,000 tested, 0.9% active. AID 739. post-Golgi transport phenotypic cell assay;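 further: yeast cells grown in 1536-well plates; yeast grown about 18 h at 30C before absorbance read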
tolC growth inh – growth inhibitors of E. coli BW25113 tolC mutant; OD615; growth inhibition, % at 10 µM (by protocol); 65,000 tested, 2.2% active;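 active means growth inhibition at or above a cutoff equal to the mean over every tested compound plus 3 SD, cut at about 60% in these data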;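 further: growth measured after 20 h incubation at 37 °C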
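Test system: E. coli BW25113 ΔtolC::kan bacteria; incubation: 37 °C, 20 h exposure; medium: LB broth supplemented with 50 µg/mL kanamycin; read-out basis: percent growth inhibition; signal: A615 absorbance measurement; compound: 10 µM final, single dose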
PostGolgi ctrl – yeast control strain growth, post-Golgi counter-screen; efflux-deficient yeast background strain, growth absorbance A615, 16 h; inhibition, % at 10 µM; 98,000 tested, 5% active; AID 738
* = called active by the depositor; / = not tested or not shown. Unless noted, no stated cut-off is given here; in the data, active means inhibition above about 30%; inactive means the rest.

SMILES	Ecoli WT expand	PostGolgi yeast	tolC growth inh	PostGolgi ctrl
Cc1cc(C)c(S(=O)(=O)c2ccccc2C)c(OCC(C)(C)C)n1	-2.0	-3.1	/	11.3
CCc1cccc2c(C=C(C#N)C#N)cn(CC(=O)N3CCCCCC3)c12	-19.0	-8.1	/	17.6
CC1CCN(S(=O)(=O)c2cccc(C(=O)NCc3cccs3)c2)CC1	-7.0	21.8	61.6*	24.2
COc1cccc(NC(=O)N2CCN(c3cccc(C)c3C)CC2)c1	-6.0	-7.3	71.8*	-1.1
CCOc1ccc2nc(NC(=O)CN3CCC(n4nnc5cc(F)ccc54)CC3)sc2c1	-13.0	10.3	79.1*	33.5*
COC(=O)c1ccc(Oc2c(C(F)(F)F)oc3c(CN4CCN(C)CC4)c(O)ccc3c2=O)cc1	5.0	-3.5	/	34.6*
COc1ccccc1Nc1nc(N)nc(-c2oc3ccccc3c2C)n1	-17.0	-0.6	/	3.2
c1csc(CNCCCN2CCOCC2)c1	-5.0	-3.0	/	31.2*
Cc1ccc(S(=O)(=O)c2c(N)n(/N=C/c3ccco3)c3nc4ccccc4nc23)cc1	-14.0	8.9	14.9	41.5*
O=S(=O)(N1CCCCC1)N1CCN(c2ccccc2F)CC1	0.0	14.5	/	-3.3
COC(=O)c1ccc(COc2ccccc2/C=N/NS(=O)(=O)c2ccccc2)cc1	-8.0	1.0	/	25.1
NS(=O)(=O)c1ccc(NC(=O)Cn2ncc3c2-c2ccccc2OC3)cc1	0.0	1.5	/	0.9
COc1ccccc1NS(=O)(=O)c1cc([N+](=O)[O-])ccc1N/N=C/c1c[nH]c2ccccc12	-23.0	3.0	/	30.8*
Cc1ccc(N=C(NOC(=O)c2ccccc2)c2nonc2N)c(C)c1	2.0	-5.4	/	28.6
Cc1sc(NC(=O)CSc2nnc(-c3ccccc3)o2)c(C#N)c1C	-2.0	0.2	7.1	45.6*
Cn1c(=O)n(Cc2ccc(F)cc2)c(=O)c2c1nc1n2CCCN1Cc1ccccc1	-8.0	1.7	13.0	44.8*
N#Cc1c(N)nc(SCc2ccccc2)c(C#N)c1-c1ccco1	-5.0	7.5	2.4	37.4*
Cc1cc2cc(CNC(=O)c3ccc(S(=O)(=O)N(C)C)cc3)ccc2n1C	-2.0	3.4	/	30.9*
N#Cc1cn(Cc2ccccc2)c2ccccc12	5.0	9.8	71.4*	18.6
CCSc1nnc(NC(=O)c2cccc(OCc3c(C)noc3C)c2)s1	-6.0	2.6	62.0*	3.8
CCCCC(CC)CNC(=O)C1C2C=CC(C2)C1C(=O)O (stereo unspecified)	2.0	-3.4	/	12.8
Cc1ccc2ccccc2c1COC(=O)c1nonc1N	-2.0	-3.9	-7.3	74.5*
Cc1cc(N)ccc1N1CCCC1	-7.0	-3.1	/	15.1
Cc1ccc(-n2c(C)nc3c(cnn3-c3ccc(C)c(C)c3)c2=O)cc1C	-3.0	5.6	/	47.1*
CCOC(=O)C1CCN(C(c2cccnc2)c2c(NC(=O)c3ccco3)sc(C)c2C)CC1 (stereo unspecified)	-11.0	13.2	76.6*	26.0
SMILES	Ecoli WT expand	PostGolgi yeast	tolC growth inh	PostGolgi ctrl
O=C1CCCc2ccccc2N1Cc1ccc(Cl)cc1	9.0	6.9	/	22.5
Cc1cc2c(c(N)n1)c(=O)oc1ccccc12	0.0	1.8	20.0	6.2
CCC(C(=O)Nc1cc(C)nn1-c1nc(C)cc(C)n1)c1ccccc1 (stereo unspecified)	5.0	17.1	55.9	48.0*
Cc1cccc(C)c1N1CCN(c2ccc3nnc(C(F)(F)F)n3n2)CC1	9.0	18.8	/	47.6*
O=C(O)c1cc(Cl)c2ccccc2c1O	13.0	11.1	65.6*	9.2
O=C1CCCc2ccccc2N1Cc1ccc(Cl)cc1Cl	6.0	6.9	/	31.0*
O=S1(=O)C=C(SCc2cccc(Cl)c2)Nc2ccccc21	4.0	-6.9	/	14.5
COc1ccc(Br)cc1C(=O)Nc1cccc(C)c1	-4.0	-2.6	/	8.0
COc1ccc(C2=NOC3(CC(=O)N(c4ccc5ccccc5c4)C3=O)C2)c(OC)c1 (stereo unspecified)	-13.0	0.5	/	15.0
COC(=O)C(C(=O)OC)C(C(C)C)C(C(=O)OC)C(=O)OC	/	/	-11.2	/
COCCCNC(=O)c1c(NC(=O)c2cccs2)sc2c1CCCC2	1.0	1.7	/	13.2
Cc1cccc(C)c1N1CCN(c2nc(N(C)C)oc(=O)c2C#N)CC1	-1.0	1.1	/	4.0
O=Nc1c(O)n(Cc2ccc(Cl)c(Cl)c2)c2ccccc12	10.0	22.2	/	59.4*
O=C1N2CCSC2=NC1(Nc1ccccn1)C(F)(F)F (stereo unspecified)	2.0	-0.3	-18.9	48.3*
Cc1cccc(Oc2ncc(-c3ccc(Cl)cc3)cn2)c1C	-5.0	-5.2	/	35.9*
CCN(CC)S(=O)(=O)c1cccc(C(=O)NC(C(=O)Nc2nnc(C)s2)C(C)C)c1 (stereo unspecified)	4.0	-7.3	/	3.9
CCOc1cccc2cc(-c3nnc(NCc4ccco4)s3)c(=O)oc12	-1.0	-9.2	5.5	5.1
Cc1cc(C)n2nc(NCc3cccc(Br)c3)nc2n1	11.0	8.0	18.5	12.6
CSc1ccccc1NC(=O)COc1ccccc1Cl	8.0	0.8	/	21.9
Cn1c(Cc2cccs2)nnc1SC/C=C/c1ccccc1	-1.0	-2.2	11.3	52.2*
CCC1(C)Cc2c(sc3nnn(Cc4ccccc4Cl)c(=O)c23)CO1 (stereo unspecified)	-13.0	0.7	/	16.2
COc1ccc(CCn2nnnc2C(C(C)C)N2CCN(c3ncccn3)CC2)cc1OC (stereo unspecified)	1.0	-1.2	-1.2	35.5*
Cc1ccc(NC(=O)c2ccc3ccccc3n2)nc1	-13.0	-5.3	32.6	34.0*
COc1ccc(NC(=O)CN2CCN(CC(=O)Nc3ccccc3Cl)CC2)cc1Cl	-1.0	10.6	7.1	1.6
CC1=NN(c2ccccc2)C(=O)/C1=C/c1cc2cc(C)ccc2nc1N1CCCCC1	-16.0	-0.5	/	47.7*
SMILES	Ecoli WT expand	PostGolgi yeast	tolC growth inh	PostGolgi ctrl
Clc1cc(Br)ccc1OCCOCCOc1cccc2cccnc12	-5.0	2.0	/	60.3*
CCOC(=O)COn1c(=O)c(-c2cccs2)[n+]([O-])c2ccccc21	5.0	-2.7	8.4	19.0
O=C(Cc1cccs1)N(Cc1cccs1)C1(C(=O)NC2CCCCC2)CCCCC1	-5.0	0.5	/	30.9*
O=C(NCCCCc1ccccc1)C12CN(Cc3ccccc3)CC1C(c1ccc([N+](=O)[O-])cc1)=NO2 (stereo unspecified)	-7.0	-3.4	/	0.9
CCOC(=O)c1nc[nH]c1C	-2.0	1.3	/	-3.8
CN(C(=O)CSc1nnc(Nc2ccccc2)s1)c1c(N)n(Cc2ccccc2)c(=O)[nH]c1=O	-10.0	-4.6	/	5.9
Cc1cccc(Nc2nc(N3CCCC3)nc(N3CCCC3)n2)c1	-1.0	1.9	/	38.0*
Nc1nc(SCc2ccc(Cl)cc2)ns1	24.0	-2.0	22.9	43.8*
CNC(=S)NNC(=O)CCn1nc(C)c(Br)c1C	6.0	-12.6	/	36.9*
N#CC1=C(N)NC(SCC(=O)O)=C(C#N)C12CCCC2	-6.0	0.6	-7.5	6.7
CC(C)=CC(=O)Nc1ccc(Br)cc1	8.0	2.5	18.3	2.1
